This data set is described as follows: Toxicity liver stage against HepG2, at 10uM. It counts as cell-based. Set-up: test concentration 10 uM, cell line HepG2-A16-CD81EGFP. Conditions: human, HepG2-A16-CD81EGFP cells; read-out: INHIBITION
The gist of the method:
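Uninfected HepG2-A16-CD81EGFP cells, 3 × 10^3 per well, 1536-well, plated on prespotted compound at 10 μM final, parasite-free screening media added to match infected plates; puromycin 10 μM positive, DMSO 0.5% negative; run in parallel with 48 h PbLuc assay at 37 °C, 5% CO2; viability by CellTiter-Glo luminescence, normalized to controls.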
`O=C(C1CC1)N1CC[C@H](c2nnc(Cc3c[nH]c4ccccc34)o2)C1`: the cytotoxicity at 10 µM was determined as 4.09%.
For `CC(C)NC(=O)N1CCOC2(CCCNC2)C1` (stereo unspecified), the cytotoxicity at 10 µM amounted to 4.76%.
On to `CCN1CC2(CCCCN2C(=O)C2CCCCC2)CC1=O` (stereo unspecified), for which the cytotoxicity at 10 µM worked out at 18.3%.
On to `CCNC(=O)N1CCC2(CC1)CCn1c(-c3cccc(OC)c3)cnc12`, for which the cytotoxicity at 10 µM is 2.81%.
With `CCOC(=O)N1CCN(C(=O)c2sc(-c3ccc(F)cc3)nc2C)CC1` the figure was 10.7%; with `Cc1cccc(C(=O)N2C[C@@H]3OCCN(C(C)C)[C@@H]3C2)n1`, -9.2%.
For the compound `O=C(Cn1ccc(C(=O)O)n1)Nc1c(Cl)cccc1Cl`, the cytotoxicity at 10 µM came out at 7.07%.
The value for `Cc1cc(N(C)C)nc(C2(C)CCCN2CC(N)=O)n1` (stereo unspecified) was -2.8%; that for `Cc1ccc(-c2nnc(C3CCCN3S(=O)(=O)c3cnn(C)c3C)o2)s1` (stereo unspecified) was 5.35%; that for `NC(=O)C1(c2cnccn2)CCCN1Cc1ccccn1` (stereo unspecified) was -6.36%.
`COc1ccc(C)cc1CC(=O)N1CC[C@@]2(CCCO2)[C@@H](O)C1`: the cytotoxicity at 10 µM was -1.47%.
As to `Cc1cccc(Nc2cc(C)nc(C3CCCCN3CC(N)=O)n2)n1` (stereo unspecified), the cytotoxicity at 10 µM is -4.03%.
As to `COCC(=O)N1CCCC1c1cc(N2CCN(C(C)=O)CC2)cc(C)n1` (stereo unspecified), the cytotoxicity at 10 µM was -9.41%.
Turning to `COc1cccc(C(=O)N2CCCC2c2ncc3c(n2)CCN(C)C3)c1` (stereo unspecified), the cytotoxicity at 10 µM is -9.41%.
For the compound `CC(=O)NC[C@]1(O)CCN(C(=O)c2ccc(F)c(Cl)c2)C[C@H]1O`, the cytotoxicity at 10 µM turned out to be 1.47%.
On to `COCC(=O)NC(c1ccccc1)c1ccc2c(c1)CCCO2` (stereo unspecified), for which the cytotoxicity at 10 µM is -1.83%.
With `CN(Cc1nnc2ccccn12)C(=O)NC1CCCCC1` the figure was -5.97%; with `COc1ccccc1CC1CCCN(C(=O)c2n[nH]c3c2CCC3)C1` (stereo unspecified), 13.3%.
With `Cc1cc(C2CCCN2Cc2nnc(-c3ccco3)o2)on1` (stereo unspecified) the figure was 8.92%; with `NC(=O)c1ccc(CNC(=O)NCc2cc[nH]n2)cc1`, 12.3%.
Take `CNC(=O)c1c(C)cccc1NCC(=O)Nc1cc(C)nn1C`: the cytotoxicity at 10 µM was -0.503%.
Turning to `CC(Cc1cccc(F)c1)C(=O)NS(=O)(=O)c1cnn(C)c1` (stereo unspecified), the cytotoxicity at 10 µM came out at 2.11%.
Take `CCNc1cc2c(nn1)CCN(C(=O)C1Cc3ccccc3O1)C2` (stereo unspecified): the cytotoxicity at 10 µM is -9.32%.
In the case of `Cc1nc(-c2cnn(C)c2)sc1C(=O)NCc1ccc(C)n1C`, the cytotoxicity at 10 µM was determined as 9.25%.
With `CC1CN(C(=O)NCc2cccc(C#N)c2)CCN1CC(F)(F)F` (stereo unspecified) the figure was -6.68%; with `CN(C)c1nccc(NC(=O)c2ccncc2)n1`, -4.33%.
The value for `COC1CCN(C(=O)Cn2nc(C)cc2C)CC1` was 3.81%; that for `CC(CC(=O)N1CCCN(Cc2nccn2C)CC1)n1cccc1` (stereo unspecified) was -12.5%.
The value for `N#Cc1cccnc1N1CCC(OCc2ccccc2)CC1` was -7.43%.
As to `CNC(=O)CN1CCOC(c2ccccc2C(F)(F)F)C1` (stereo unspecified), the cytotoxicity at 10 µM stood at 0.71%.
The value for `O=C(NCC1(N2CCOCC2)CCSC1)Nc1ccncc1` (stereo unspecified) was 12.5%; that for `O=S(=O)(NCC1COc2ccccc2C1)N1CCOCC1` (stereo unspecified) was -1.5%.
Consider `COCCNC(=O)Nc1cccc(COCCOC(C)C)c1`, for which the cytotoxicity at 10 µM was found to be 6.13%.
As for `O=C(NC1CCC(C(=O)N2CCSCC2)CC1)N1CCOCC1` (stereo unspecified), the cytotoxicity at 10 µM is 13.1%.
In the case of `CCc1nccn1C1CCCN(C(=O)c2cc[nH]n2)C1` (stereo unspecified), the cytotoxicity at 10 µM was found to be 4.54%.
With `O=C(NC1CC1)c1nnn(-c2cccc(C(F)(F)F)c2)c1C1CC1` the figure was 4.01%; with `Cc1cc(C)n(CC2CN(Cc3cccnc3)CCO2)n1` (stereo unspecified), -3.08%; with `Cc1cc(C)n(C2CCCN(C(=O)c3ccc(F)c(F)c3)C2)n1` (stereo unspecified), -4.91%.
With `CC(C)CC(CCO)CNC(=O)N1CCCC1(C)C` (stereo unspecified) the figure was -12.7%.
For the compound `COc1cc(F)ccc1N1CCN(Cc2nc(C)c(C)o2)CC1`, the cytotoxicity at 10 µM was found to be 10.7%.
On to `CN(C(=O)COC1CCCCC1)C1CCN(CC2CCOC2)CC1` (stereo unspecified), for which the cytotoxicity at 10 µM came to 0.33%.
With `Cc1c(C(=O)NC2(C#N)CCSC2)cnn1-c1ccccc1Cl` (stereo unspecified) the figure was -2.06%; with `CNC(=O)c1cccc(CNC(C)c2cc(Cl)ccc2OC)c1` (stereo unspecified), 10.3%.
The value for `CCc1n[nH]c(=O)c(C(=O)N2CCSC(C)(C)C2)c1CC` was 18.6%; that for `COC(C)(C)CNC(=O)c1cn(-c2cccc(Cl)c2F)nn1` was 8.83%; that for `CC(C)N(C)C(=O)c1ccc(Cl)c(NC(=O)C2CCC2)c1` was -2.74%.
With `CCCNC(=O)C(C)Nc1ccc(COCC)cc1` (stereo unspecified) the figure was 2.37%; with `Cc1ncc(CN(C)C(=O)c2ccc3c(c2O)OC(C)(C)C3)s1`, 6.93%.
As for `COCCNC(=O)C(C)S(=O)(=O)c1ccc(OC)cc1` (stereo unspecified), the cytotoxicity at 10 µM is 4.4%.
Regarding `Cc1cccc(S(=O)(=O)NCC(C)(C)CC(C)O)c1C#N` (stereo unspecified), the cytotoxicity at 10 µM is -1.37%.
For `CC(=O)N1CCN(CC=C(C)C)CC1`, the cytotoxicity at 10 µM was 3.95%.
For the compound `Cc1ccsc1CN(C)c1cc(N2CCCC2CO)ncn1` (stereo unspecified), the cytotoxicity at 10 µM came to 11.7%.
With `Cc1cc(C)cc(C(=O)N2CCN(C(=O)N(C)C)CC2(C)C)c1` the figure was 1.98%; with `CCCN(C)S(=O)(=O)NC(=O)c1ccc(CC)o1`, 20.5%; with `CN(CCc1ccc2c(c1)CCO2)C1CCS(=O)(=O)CC1`, -7.94%.
The value for `CC(NCCCC#N)c1ccc(S(C)(=O)=O)c(F)c1` (stereo unspecified) was 6.96%; that for `CSC(C)(C)CNC(=O)NC1CCN(C)CC1` was 18.9%.
With `O=C(c1cccnc1-n1cccn1)N1CCN(CC2CC2)CC1` the figure was -4.71%.
Consider `CC(C)NC(=O)NCCCc1cc(N)n(-c2ccccc2)n1`, for which the cytotoxicity at 10 µM is -6.78%.
With `COc1ccc(CS(=O)(=O)CC(=O)NCC2CC2)cc1F`, the cytotoxicity at 10 µM was -0.265%.
The value for `O=C(Cc1cccs1)N1Cc2nc(COCC3CC3)oc2C1` was 2.55%.
With `CN(C)C(=O)C1CCC2(CCN(C(=O)Nc3cccc(F)c3)CC2)O1` (stereo unspecified), the cytotoxicity at 10 µM is -104%.
With `CCS(=O)(=O)NC[C@]12COC[C@H]1CN(Cc1cc(C)on1)C2` the figure was 2.34%; with `COC(=O)c1ccc2c(-c3ccnc(N[C@@H](C)CO)n3)c[nH]c2c1`, -5.94%.
For `CN(c1nccc(-c2cnc3sccn3c2=O)n1)C1CCCCC1`, the cytotoxicity at 10 µM is -8.44%.
Take `CCCOc1ccc(C(=O)N2CCN3CCNC(=O)C3C2)cc1Cl` (stereo unspecified): the cytotoxicity at 10 µM is -1.65%.
As for `Cc1[nH]c2ccc(CNC3CCN(Cc4ccccn4)CC3)cc2c1C`, the cytotoxicity at 10 µM was found to be 3.97%.
On to `Cc1cnc(NC(=O)c2cccc(CN(C)Cc3ncccc3C)c2)s1`, for which the cytotoxicity at 10 µM is 14.2%.
The value for `CCN1CCC(CC(=O)N2CCn3cccc3C2c2cccnc2)CC1` (stereo unspecified) was -8.87%; that for `O=C(NC1CCCN(c2ncccn2)C1)c1cn2ccccc2n1` (stereo unspecified) was -4.38%.
With `O=C(NCCC1CN(Cc2c[nH]cn2)CCO1)c1ccccc1O` (stereo unspecified), the cytotoxicity at 10 µM worked out at 0.423%.
Turning to `CCN1CC2(CCC1=O)CCN(C(=O)c1ccc(C)cc1O)CC2`, the cytotoxicity at 10 µM is -0.0198%.
`CN(C)c1ccc(CN2CCN(c3ccc(C#N)cc3)C(=O)C2)cn1`: the cytotoxicity at 10 µM is -28.2%.
The value for `O=S1(=O)CCC(n2cc(C3=CCN(CCN4CCCCC4)CC3)cn2)C1` (stereo unspecified) was -8.29%; that for `CCc1nc(C)sc1CN(Cc1ccncc1)C1CCN(C)CC1` was 6.4%.
In the case of `CC(C)C(O)C1CCN(c2ccnc(C(=O)NCc3ccco3)c2)CC1` (stereo unspecified), the cytotoxicity at 10 µM is -0.598%.
The value for `CS(=O)(=O)N1C[C@H]2CNC[C@@]2(C(=O)NCCOc2ccccc2)C1` was 2.1%; that for `CCC[C@@H]1CN(C(=O)c2cc(-c3cccs3)n(C)n2)C[C@H]1NS(C)(=O)=O` was -1.63%.
As for `CC(C)(C)C(=O)N[C@H]1CC[C@H](Nc2nccc(-c3ccncc3)n2)C1`, the cytotoxicity at 10 µM came to 5.05%.
The value for `O=C1NCCN2CCN(C(=O)Nc3ccc(-c4ccccc4)cc3)CC12` (stereo unspecified) was -119%; that for `CCc1nc(C)c(CN2CCOC(Cc3cccc4ccccc34)C2)[nH]1` (stereo unspecified) was -5.54%.
As to `CCS(=O)(=O)N1CCC(c2nnc(CN3CCOCC3)n2C)CC1`, the cytotoxicity at 10 µM worked out at 17%.
The value for `CN1C(=O)CC(C(=O)O)C12CCN(Cc1ccc(F)cc1Cl)CC2` (stereo unspecified) was -4.88%; that for `Cn1ncc2c(N3CCN(C(N)=O)CC3)nc(C3CCCC3)nc21` was 18.2%.
`CS(=O)(=O)c1ccc(C(=O)N2CCCC(n3cccn3)C2)cc1` (stereo unspecified): the cytotoxicity at 10 µM is -6.98%.
The value for `COc1cccc(C(=O)N(C)Cc2ncc(C)c(OC)c2C)c1OC` was -7.02%.
Turning to `Cc1nccc(-c2cccc(NCC(=O)N3CCCCCCC3)c2)n1`, the cytotoxicity at 10 µM is -0.513%.
As for `Cc1csc(N2CCN(C(=O)Cc3ccsc3)CC2)n1`, the cytotoxicity at 10 µM was found to be 2.68%.
In the case of `Cc1nn(C)c(N(C)C)c1CNC(C)Cc1c(F)cccc1F` (stereo unspecified), the cytotoxicity at 10 µM is -1.03%.
With `c1nn(C2CCCCC2)cc1-c1cncn1CCCN1CCCCC1` the figure was 2.37%; with `Cc1ncsc1CN1C[C@@H]2COC[C@]2(C(=O)NC(C)C)C1`, -98.6%.
On to `Cc1ccc(CN2CCC3(CC2)C(=O)N(CCO)CCN3C)o1`, for which the cytotoxicity at 10 µM is -1.63%.
The value for `CC(C)COCc1cncc2c1CCN(C(=O)c1cscn1)C2` was -108%; that for `Cc1ccc(CN2CC[C@H]3CO[C@H](CN(C)Cc4ccco4)[C@H]3C2)s1` was 4.74%; that for `c1cnc(N2CCCn3nnc(COCC4CC4)c3C2)nc1` was -4.97%.
With `Cc1noc([C@@]23CCO[C@@H]2CCN(Cc2scnc2C)C3)n1` the figure was -111%.

The record behind these values is ChEMBL document CHEMBL4513216, “Probing the Open Global Health Chemical Diversity Library for Multistage-Active Starting Points for Next-Generation Antimalarials” (ACS Infect Dis, 2020).
